Measured values reported in ChEMBL document CHEMBL1142636 (2000).

Columns and labels:
ACHN = assay: Growth inhibition of human ACHN cells; format: functional; settings: read-out: pLC50 (the source's name) (converted)
NCI-H23 = assay: Growth inhibition of human NCI-H23 cells; format: functional
[1] = Growth inhibition of human […] cells; format: functional; settings: read-out: pLC50 (the source's name) (converted)
SN12C = assay: Growth inhibition of human SN12C cells; format: functional; settings: read-out: pLC50 (the source's name) (converted)
Method in brief: (§1)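 Tested at the NCI in its human disease-oriented in vitro screen of 60 tumour cell lines, following the Monks et al. methods. Activity is expressed as GI50, given as log molar values.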

NCI-H226 = assay: Growth inhibition of human NCI-H226 cells; format: functional
HOP-92 = assay: Growth inhibition of human HOP92 cells; format: functional; settings: read-out: pLC50 (the source's name) (converted)
A498 = assay: Growth inhibition of human A498 cells; format: functional; settings: read-out: pLC50 (the source's name) (converted)
M14 = assay: Growth inhibition of human M14 cells; format: functional; settings: read-out: pLC50 (the source's name) (converted)
NCI-H522 = assay: Growth inhibition of human NCI-H522 cells; format: functional; settings: read-out: pLC50 (the source's name) (converted)
MDA-MB-231 = assay: Growth inhibition of human MDA-MB-231 cells; format: functional; settings: read-out: pLC50 (the source's name) (converted)
Hs-578T = assay: Growth inhibition of human HS578T cells; format: functional; settings: read-out: pLC50 (the source's name) (converted)
SNB-75 = assay: Growth inhibition of human SNB75 cells; format: functional; settings: read-out: pLC50 (the source's name) (converted); method in brief: as §1
SR = assay: Growth inhibition of human SR cells; format: functional; method in brief: as §1
SK-MEL-28 = assay: Growth inhibition of human SK-MEL-28 cells; format: functional; settings: read-out: pLC50 (the source's name) (converted); method in brief: as §1
BT-549 = assay: Growth inhibition of human BT549 cells; format: functional
SF-539 = assay: Growth inhibition of human SF539 cells; format: functional; settings: read-out: pLC50 (the source's name) (converted); method in brief: as §1
MDA-MB-435 = assay: Growth inhibition of human MDA-MB-435 cells; format: functional
SK-OV-3 = assay: Growth inhibition of human SK-OV-3 cells; format: functional; settings: read-out: pLC50 (the source's name) (converted); method in brief: as §1
COLO 205 = assay: Growth inhibition of human COLO205 cells; format: functional
EKVX = assay: Growth inhibition of human EKVX cells; format: functional; settings: read-out: pLC50 (the source's name) (converted)
[2] = Growth inhibition of human OVACR8 cells; format: functional; settings: read-out: pLC50 (the source's name) (converted)
XF498 = assay: Growth inhibition of human XF498 cells; format: functional; settings: read-out: pLC50 (the source's name) (converted); method in brief: as §1
CCRF-CEM = assay: Growth inhibition of human CCRF-CEM cells; format: functional
HT-29 = assay: Growth inhibition of human HT29 cells; format: functional
SW-620 = assay: Growth inhibition of human SW620 cells; format: functional; method in brief: as §1
DU-145 = assay: Growth inhibition of human DU145 cells; format: functional; settings: read-out: pLC50 (the source's name) (converted)
DLD-1 = assay: Growth inhibition of human DLD1 cells; format: functional
T47D = assay: Growth inhibition of human T47D cells; format: functional; method in brief: as §1
TK-10 = assay: Growth inhibition of human TK10 cells; format: functional; settings: read-out: pLC50 (the source's name) (converted); method in brief: as §1
UACC-62 = assay: Growth inhibition of human UACC62 cells; format: functional; settings: read-out: pLC50 (the source's name) (converted); method in brief: as §1
[3] = Growth inhibition of human RPMI8266 cells; format: functional; settings: read-out: pLC50 (the source's name) (converted)
IGROV-1 = assay: Growth inhibition of human IGROV1 cells; format: functional; settings: read-out: pLC50 (the source's name) (converted)
NCI-H322M = assay: Growth inhibition of human NCI-H322M cells; format: functional
PC-3 = assay: Growth inhibition of human PC3 cells; format: functional; settings: read-out: pLC50 (the source's name) (converted)
LOX IMVI = assay: Growth inhibition of human LOX IMVI cells; format: functional; settings: read-out: pLC50 (the source's name) (converted)
HOP-62 = assay: Growth inhibition of human HOP62 cells; format: functional
HCT-15 = assay: Growth inhibition of human HCT15 cells; format: functional; settings: read-out: pLC50 (the source's name) (converted)
[4] = Growth inhibition of human OVACR5 cells; format: functional; settings: read-out: pLC50 (the source's name) (converted)
[5] = Growth inhibition of human OVACR4 cells; format: functional; settings: read-out: pLC50 (the source's name) (converted)
M19-MEL = assay: Growth inhibition of human M19-MEL cells; format: functional; settings: read-out: pLC50 (the source's name) (converted)
UACC-257 = assay: Growth inhibition of human UACC257 cells; format: functional; settings: read-out: pLC50 (the source's name) (converted); method in brief: as §1
KM-20L2 = assay: Growth inhibition of human KM20L2 cells; format: functional; settings: read-out: pLC50 (the source's name) (converted)
RXF 393 = assay: Growth inhibition of human […] cells; format: functional; settings: read-out: pLC50 (the source's name) (converted)
SNB-19 = assay: Growth inhibition of human SNB19 cells; format: functional; settings: read-out: pLC50 (the source's name) (converted); method in brief: as §1
SK-MEL-5 = assay: Growth inhibition of human SK-MEL-5 cells; format: functional; settings: read-out: pLC50 (the source's name) (converted); method in brief: as §1
HCT-116 = assay: Growth inhibition of human HCT116 cells; format: functional; settings: read-out: pLC50 (the source's name) (converted)
SF-295 = assay: Growth inhibition of human SF295 cells; format: functional; settings: read-out: pLC50 (the source's name) (converted); method in brief: as §1
HOP-18 = assay: Growth inhibition of human HOP18 cells; format: functional; settings: read-out: pLC50 (the source's name) (converted)
[6] = Growth inhibition of human LXFL529 cells; format: functional; settings: LXFL 529
[7] = Growth inhibition of human HL60(TB) cells; format: functional, HL-60(TB); settings: HL-60, read-out: pLC50 (the source's name) (converted)
MDA-N = assay: Growth inhibition of human MDA-N cells; format: functional; settings: read-out: pLC50 (the source's name) (converted)
K562 = assay: Growth inhibition of human K562 cells; format: functional
SK-MEL-2 = assay: Growth inhibition of human SK-MEL-2 cells; format: functional; settings: read-out: pLC50 (the source's name) (converted); method in brief: as §1
Malme-3M = assay: Growth inhibition of human MALME-3M cells; format: functional; settings: read-out: pLC50 (the source's name) (converted)
KM12 = assay: Growth inhibition of human KM12 cells; format: functional; settings: read-out: pLC50 (the source's name) (converted)
DMS-273 = assay: Growth inhibition of human DMS273 cells; format: functional
A549 = assay: Growth inhibition of human A549 cells; format: functional
786-0 = assay: Growth inhibition of human 786-0 cells; format: functional; settings: read-out: pLC50 (the source's name) (converted)
MOLT-4 = assay: Growth inhibition of human MOLT4 cells; format: functional
CAKI-1 = assay: Growth inhibition of human CAKI1 cells; format: functional; settings: read-out: pLC50 (the source's name) (converted)
[8] = Growth inhibition of human MCF7/ADR-RES cells; format: functional; settings: NCI/ADR-RES, read-out: pLC50 (the source's name) (converted)
NCI-H460 = assay: Growth inhibition of human NCI-H460 cells; format: functional
UO-31 = assay: Growth inhibition of human UO31 cells; format: functional; settings: read-out: pLC50 (the source's name) (converted); method in brief: as §1
U-251 = assay: Growth inhibition of human U251 cells; format: functional; settings: read-out: pLC50 (the source's name) (converted); method in brief: as §1
[9] = Growth inhibition of human DMS144 cells; format: functional
HCC 2998 = assay: Growth inhibition of human HCC2998 cells; format: functional
SF-268 = assay: Growth inhibition of human SF268 cells; format: functional; method in brief: as §1
MCF7 = assay: Growth inhibition of human MCF7 cells; format: functional; settings: read-out: pLC50 (the source's name) (converted)

C=C(C)C1CC2(C)CC1c1c(c(C)cc3c1[nH]c1ccccc13)O2 (stereo unspecified)
> 25.1 µM: CC50 (ACHN) | LC50 (NCI-H23) | CC50 [1] | CC50 (SN12C) | LC50 (NCI-H226) | CC50 (HOP-92) | CC50 (A498) | CC50 (M14) | CC50 (NCI-H522) | CC50 (MDA-MB-231) | CC50 (Hs-578T) | CC50 (SNB-75) | LC50 (SR) | CC50 (SK-MEL-28) | LC50 (BT-549) | CC50 (SF-539) | LC50 (MDA-MB-435) | CC50 (SK-OV-3) | LC50 (COLO 205) | CC50 (EKVX) | CC50 [2] | CC50 (XF498) | LC50 (CCRF-CEM) | LC50 (HT-29) | LC50 (SW-620) | CC50 (DU-145) | LC50 (DLD-1) | LC50 (T47D) | CC50 (TK-10) | CC50 (UACC-62) | CC50 [3] | CC50 (IGROV-1) | LC50 (NCI-H322M) | CC50 (PC-3) | CC50 (LOX IMVI) | LC50 (HOP-62) | CC50 (HCT-15) | CC50 [4] | CC50 [5] | CC50 (M19-MEL) | CC50 (UACC-257) | CC50 (KM-20L2) | CC50 (RXF 393) | CC50 (SNB-19) | CC50 (SK-MEL-5) | CC50 (HCT-116) | CC50 (SF-295) | CC50 (HOP-18) | LC50 [6] | CC50 [7] | CC50 (MDA-N) | LC50 (K562) | CC50 (SK-MEL-2) | CC50 (Malme-3M) | CC50 (KM12) | LC50 (DMS-273) | LC50 (A549) | CC50 (786-0) | LC50 (MOLT-4) | CC50 (CAKI-1) | CC50 [8] | LC50 (NCI-H460) | CC50 (UO-31) | CC50 (U-251) | LC50 [9] | LC50 (HCC 2998) | LC50 (SF-268) | CC50 (MCF7)

Cc1cc2c3ccccc3n3c2c2c1O[C@@]1(C)CC[C@H]([C@@H]2C1)C3(C)C
> 25.1 µM: CC50 (ACHN) | LC50 (NCI-H23) | CC50 [1] | CC50 (SN12C) | LC50 (NCI-H226) | CC50 (HOP-92) | CC50 (A498) | CC50 (M14) | CC50 (NCI-H522) | CC50 (MDA-MB-231) | CC50 (Hs-578T) | CC50 (SNB-75) | LC50 (SR) | CC50 (SK-MEL-28) | LC50 (BT-549) | CC50 (SF-539) | LC50 (MDA-MB-435) | CC50 (SK-OV-3) | LC50 (COLO 205) | CC50 (EKVX) | CC50 [2] | CC50 (XF498) | LC50 (CCRF-CEM) | LC50 (HT-29) | LC50 (SW-620) | CC50 (DU-145) | LC50 (DLD-1) | LC50 (T47D) | CC50 (TK-10) | CC50 (UACC-62) | CC50 [3] | CC50 (IGROV-1) | LC50 (NCI-H322M) | CC50 (PC-3) | CC50 (LOX IMVI) | LC50 (HOP-62) | CC50 (HCT-15) | CC50 [4] | CC50 [5] | CC50 (M19-MEL) | CC50 (UACC-257) | CC50 (KM-20L2) | CC50 (RXF 393) | CC50 (SNB-19) | CC50 (SK-MEL-5) | CC50 (HCT-116) | CC50 (SF-295) | CC50 (HOP-18) | LC50 [6] | CC50 [7] | CC50 (MDA-N) | LC50 (K562) | CC50 (SK-MEL-2) | CC50 (Malme-3M) | CC50 (KM12) | LC50 (DMS-273) | LC50 (A549) | CC50 (786-0) | LC50 (MOLT-4) | CC50 (CAKI-1) | CC50 [8] | LC50 (NCI-H460) | CC50 (UO-31) | CC50 (U-251) | LC50 [9] | LC50 (HCC 2998) | LC50 (SF-268) | CC50 (MCF7)
